From ChEMBL document CHEMBL4000209, “Chemical synthesis and biological evaluation of ω-hydroxy polyunsaturated fatty acids” (Bioorg Med Chem Lett, 2017)
Activity calls are given as the source filed them.

Assays:
Rattus norvegicus [1] = assay: Induction of mechanical allodynia in Sprague-Dawley rat assessed as decrease in withdrawal threshold at 1 ug administered as intraplantar injection measured up to 150 mins post dose by Von Frey assay; parameters: scale not given: the % may be the effect or the level left; settings: in vivo, other, 2.5 h
Summary of the method: (§1)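 Naive male Sprague Dawley rats, n = 6; methyl esters given by intraplantar injection in 1:9 EtOH/saline. Mechanical withdrawal thresholds measured with an electronic von Frey aesthesiometer over a time course, ipsilateral and contralateral paws. Data analysed by two-way ANOVA with Holm-Sidak post hoc test.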

Rattus norvegicus [2] = assay: Induction of mechanical allodynia in Sprague-Dawley rat assessed as decrease in ipsilateral hind paw withdrawal threshold administered as intraplantar injection measured up to 150 mins post dose by Von Frey assay; settings: in vivo, other, 2.5 h; summary of the method: as §1
Rattus norvegicus [3] = assay: Induction of mechanical allodynia in Sprague-Dawley rat assessed as decrease in contralateral hind paw withdrawal threshold at 3 ug administered as intraplantar injection measured up to 150 mins post dose by Von Frey assay; settings: in vivo, other, 2.5 h; summary of the method: as §1
[4] = target: Transient receptor potential cation channel subfamily V member 1 (Mus musculus) (UniProt Q704Y3); assay: Agonist activity at recombinant mouse TRPV1 expressed in HEK293 cells assessed as increase in calcium influx up to 10 uM measured for 380 sec by Fluo-4 dye based FLIPR assay; assay type: cell-based
Summary of the method: (§2)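 mTRPV1-transfected HEK293 cells; Ca2+ influx followed over time and quantified as area under the curve; capsaicin as positive control. Experiments repeated twice, each in triplicate.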

[5] = target: T1, Prostaglandin G/H synthase 1 (Ovis aries) (UniProt P05979); assay: Inhibition of ovine COX1 at 100 uM using arachidonic acid as substrate after 2 mins by fluorometric substrate-based fluorescence assay relative to control
T1 sequence (whole entry): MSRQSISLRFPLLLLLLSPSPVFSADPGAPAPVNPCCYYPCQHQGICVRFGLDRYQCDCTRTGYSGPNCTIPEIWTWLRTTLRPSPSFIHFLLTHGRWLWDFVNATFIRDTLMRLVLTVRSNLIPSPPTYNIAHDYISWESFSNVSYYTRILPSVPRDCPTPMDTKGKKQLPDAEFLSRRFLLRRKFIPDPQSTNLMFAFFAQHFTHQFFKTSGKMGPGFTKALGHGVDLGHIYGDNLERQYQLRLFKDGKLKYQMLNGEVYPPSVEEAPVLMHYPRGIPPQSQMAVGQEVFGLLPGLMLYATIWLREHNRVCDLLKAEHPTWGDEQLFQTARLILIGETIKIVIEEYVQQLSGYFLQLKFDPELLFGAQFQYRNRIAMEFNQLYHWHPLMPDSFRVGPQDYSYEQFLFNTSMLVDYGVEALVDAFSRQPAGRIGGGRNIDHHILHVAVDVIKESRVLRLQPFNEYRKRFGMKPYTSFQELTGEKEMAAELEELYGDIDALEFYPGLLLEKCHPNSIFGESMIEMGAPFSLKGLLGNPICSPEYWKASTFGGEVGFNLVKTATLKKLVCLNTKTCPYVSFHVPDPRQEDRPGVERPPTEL

[6] = target: T2, Prostaglandin G/H synthase 2 (Homo sapiens) (UniProt P35354); settings: at 100 µM
T2 sequence (whole entry): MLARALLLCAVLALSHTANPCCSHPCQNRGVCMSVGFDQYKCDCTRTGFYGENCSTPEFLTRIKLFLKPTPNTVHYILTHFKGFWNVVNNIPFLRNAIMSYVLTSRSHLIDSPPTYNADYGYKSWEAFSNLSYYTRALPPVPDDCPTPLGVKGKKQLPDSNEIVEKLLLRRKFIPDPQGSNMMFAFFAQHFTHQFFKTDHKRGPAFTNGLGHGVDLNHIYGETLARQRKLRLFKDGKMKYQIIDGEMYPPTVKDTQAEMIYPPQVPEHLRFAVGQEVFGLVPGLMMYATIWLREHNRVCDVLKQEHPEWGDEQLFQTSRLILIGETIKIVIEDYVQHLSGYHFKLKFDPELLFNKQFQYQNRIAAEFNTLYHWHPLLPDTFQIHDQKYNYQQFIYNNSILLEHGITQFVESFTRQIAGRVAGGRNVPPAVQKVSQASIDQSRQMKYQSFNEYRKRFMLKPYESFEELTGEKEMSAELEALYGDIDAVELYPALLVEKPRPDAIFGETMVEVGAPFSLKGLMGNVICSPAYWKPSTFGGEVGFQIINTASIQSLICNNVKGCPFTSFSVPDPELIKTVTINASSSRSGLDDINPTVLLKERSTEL

Rattus norvegicus [7] = assay: Induction of mechanical allodynia in Sprague-Dawley rat assessed as decrease in withdrawal threshold at 100 ng administered as intraplantar injection by Von Frey assay relative to control; parameters: scale not given: the % may be the effect or the level left; settings: in vivo, other; summary of the method: as §1
[8] = target: Transient receptor potential cation channel subfamily V member 1 (Mus musculus) (UniProt Q704Y3); assay: Agonist activity at recombinant mouse TRPV1 expressed in HEK293 cells assessed as increase in calcium influx at 10 uM measured for 380 sec by Fluo-4 dye based FLIPR assay; assay type: cell-based; summary of the method: as §2

Transient receptor potential cation channel subfamily V member 1 (Mus musculus), sequence (Q704Y3 whole entry): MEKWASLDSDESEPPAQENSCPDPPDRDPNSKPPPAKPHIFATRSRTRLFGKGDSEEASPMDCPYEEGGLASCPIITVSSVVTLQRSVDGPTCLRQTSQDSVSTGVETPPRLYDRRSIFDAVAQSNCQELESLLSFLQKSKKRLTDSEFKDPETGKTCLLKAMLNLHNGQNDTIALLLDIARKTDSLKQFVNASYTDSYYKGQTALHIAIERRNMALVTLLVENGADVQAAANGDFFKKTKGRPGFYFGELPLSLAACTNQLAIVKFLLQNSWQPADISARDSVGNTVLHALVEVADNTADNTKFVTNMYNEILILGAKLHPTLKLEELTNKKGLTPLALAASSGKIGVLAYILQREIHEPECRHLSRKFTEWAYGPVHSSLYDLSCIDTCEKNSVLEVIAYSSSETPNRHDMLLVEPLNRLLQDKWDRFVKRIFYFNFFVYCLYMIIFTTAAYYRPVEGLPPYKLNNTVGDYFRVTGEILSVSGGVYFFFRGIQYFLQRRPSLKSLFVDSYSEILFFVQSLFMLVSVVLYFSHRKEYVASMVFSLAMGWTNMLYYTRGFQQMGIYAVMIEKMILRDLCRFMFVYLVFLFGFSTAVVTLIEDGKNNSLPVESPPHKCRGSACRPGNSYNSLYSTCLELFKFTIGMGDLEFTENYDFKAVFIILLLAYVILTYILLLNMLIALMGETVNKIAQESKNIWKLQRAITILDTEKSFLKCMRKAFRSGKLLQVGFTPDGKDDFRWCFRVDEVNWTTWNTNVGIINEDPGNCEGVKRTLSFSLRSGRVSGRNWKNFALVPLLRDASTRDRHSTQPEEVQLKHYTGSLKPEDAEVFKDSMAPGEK

Structure (SMILES) | Activity (Rattus norvegicus [1]) | Activity (Rattus norvegicus [2]) | Activity (Rattus norvegicus [3]) | Activity [4] | inhibition [5] [%] | inhibition [6] [%] | Activity (Rattus norvegicus [7]) [%] | Activity [8]
O=C(O)CCC/C=C\C/C=C\C/C=C\C/C=C\CCCCCO | 30% | Dose-dependent effect | Non-Toxic | inactive | 27.5 | 0 |  | 
CCCCC[C@H](O)/C=C/[C@H]1[C@H](O)CC(=O)[C@@H]1C/C=C\CCCC(=O)O [DINOPROSTONE] |  |  |  |  |  |  | 60 | 
O=C(O)CCC/C=C\C/C=C\C/C=C\C/C=C\C/C=C\CCO | Non-Toxic |  |  |  | 37.1 | 0 |  | Active
O=C(O)CC/C=C\C/C=C\C/C=C\C/C=C\C/C=C\C/C=C\CCO | Non-Toxic |  |  |  | 38.1 | 1 |  | Active
